Test results from ChEMBL document CHEMBL4000223, “Evaluation of substituted ebselen derivatives as potential trypanocidal agents” (Bioorg Med Chem Lett, 2017).

Columns and labels:
[1] = Inhibition of recombinant Trypanosoma brucei His6-tagged HK1 expressed in Escherichia coli M15(pREP) harboring pQE30 using glucose as substrate by spectrophotometric based glucose 6-phosphate dehydrogenase enzyme coupled assay
[2] = test system: Trypanosoma brucei; test: Antitrypanosomal activity against Trypanosoma brucei 427 bloodstream forms at 10 uM after 72 hrs by CellTiter-Blue fluorescence assay; format: functional; settings: Trypanosoma brucei, 427, 72 h
In short: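 Single-concentration growth screen of bloodstream-form cultures, run in triplicate. Percent inhibition was calculated against growth of parasites given DMSO vehicle on the same plate, which served as the negative control. EbS at the same concentration was included in each assay as a positive control.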

[3] = test system: Trypanosoma brucei; test: Antitrypanosomal activity against Trypanosoma brucei 427 bloodstream forms after 72 hrs by CellTiter-Blue fluorescence assay; format: functional; settings: Trypanosoma brucei, 427, 72 h
In short: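 Bloodstream-form cultures were run as triplicate dose-response series to derive 50% effective concentrations. Compounds were taken to this stage only if they gave more than 50% growth inhibition in the single-concentration screen. DMSO vehicle served as the negative control, and EbS was included as a positive control in each assay.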

[4] = test system: Trypanosoma brucei; test: Inhibition of recombinant Trypanosoma brucei His6-tagged HK1 expressed in Escherichia coli M15(pREP) harboring pQE30 at 10 uM using glucose as substrate by spectrophotometric based glucose 6-phosphate dehydrogenase enzyme coupled assay
In short: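 Purified recombinant TbHK1 incubated with the compound at a single fixed screening concentration, after which enzyme activity was scored. Percent inhibition is recorded relative to uninhibited enzyme.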

[5] = Inhibition of recombinant Trypanosoma brucei HK1 expressed in Escherichia coli or yeast using glucose as substrate by spectrophotometric based glucose 6-phosphate dehydrogenase enzyme coupled assay
[6] = Inhibition of recombinant Trypanosoma brucei His6-tagged HK1 expressed in Escherichia coli M15(pREP) harboring pQE30 using glucose as substrate after 2 hrs by spectrophotometric based glucose 6-phosphate dehydrogenase enzyme coupled assay
[7] = test system: Trypanosoma brucei; test: Antitrypanosomal activity against Trypanosoma brucei bloodstream forms after 72 hrs by CellTiter-Blue fluorescence assay; format: functional
In short: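 Bloodstream-form T. brucei cultures assayed in triplicate, with DMSO vehicle as negative control and a reference ebselen analogue as positive control on each plate. Growth inhibition is calculated against the DMSO controls of the same plate. Compounds giving over 50% inhibition in the single-concentration screen went on to triplicate dose-response curves to derive 50% effective concentrations.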

O=C(O)c1ccc(-n2sc3ccccc3c2=O)cc1
IC50 [1]: > 10 µM | inhibition at 10 µM [2]: 0% | EC50 [3]: > 10 µM | inhibition [4]: 0%

O=C(O)c1cccc2c(=O)n(-c3ccccc3)sc12
IC50 [1]: > 10 µM | inhibition at 10 µM [2]: 10.9% | EC50 [3]: > 10 µM | inhibition [4]: 0%

O=C(O)c1nn(Cc2ccc(Cl)cc2Cl)c2ccccc12 [LONIDAMINE]
IC50 [5]: 850 µM

CC(C)C[C@@H](NC(=O)[C@@H](CCCCN)NC(=O)[C@@H](C)NC(=O)CNC(=O)CNC(=O)c1cccc(-n2[se]c3ccccc3c2=O)c1)C(=O)O
IC50 [1]: > 10 µM | inhibition at 10 µM [2]: 28.4% | EC50 [3]: > 10 µM | inhibition [4]: 0%

O=c1c2ccccc2[se]n1-c1ccccc1 [EBSELEN]
IC50 [6]: 0.05 µM | EC50 [7]: 2.9 µM

COC(=O)Cn1[se]c2ccccc2c1=O
IC50 [1]: > 10 µM | inhibition at 10 µM [2]: 0% | EC50 [3]: > 10 µM | inhibition [4]: 0%

CC(C)C[C@@H](NC(=O)[C@@H](CCCCN)NC(=O)[C@@H](C)NC(=O)CNC(=O)CNC(=O)c1cccc2c(=O)n(-c3ccccc3)sc12)C(=O)O
IC50 [1]: > 10 µM | inhibition at 10 µM [2]: 0% | EC50 [3]: > 10 µM | inhibition [4]: 0%

O=C(O)Cn1[se]c2ccccc2c1=O
IC50 [1]: > 10 µM | inhibition at 10 µM [2]: 0% | EC50 [3]: > 10 µM | inhibition [4]: 0%

COC(=O)c1cccc(-n2sc3ccccc3c2=O)c1
IC50 [1]: > 10 µM | inhibition at 10 µM [2]: 8.8% | EC50 [3]: > 10 µM | inhibition [4]: 1.7%

O=C(O)c1cccc2c(=O)n(-c3ccccc3)[se]c12
IC50 [1]: > 10 µM | inhibition at 10 µM [2]: 0% | EC50 [3]: > 10 µM | inhibition [4]: 0%

O=C(O)Cn1sc2ccccc2c1=O
IC50 [1]: > 10 µM | inhibition at 10 µM [2]: 77.6% | EC50 [3]: 7.2 µM | inhibition [4]: 0.87%

CC(C)C[C@@H](NC(=O)[C@@H](CCCCN)NC(=O)[C@@H](C)NC(=O)CNC(=O)CNC(=O)c1cccc2c(=O)n(-c3ccccc3)[se]c12)C(=O)O
IC50 [1]: > 10 µM | inhibition at 10 µM [2]: 0% | EC50 [3]: > 10 µM | inhibition [4]: 0%

COC(=O)c1cccc2c(=O)n(-c3ccccc3)[se]c12
IC50 [1]: > 10 µM | inhibition at 10 µM [2]: 55.6% | EC50 [3]: 10 µM | inhibition [4]: 2.7%

CC(C)C[C@H](NC(=O)[C@H](CCCCN)NC(=O)[C@H](C)NC(=O)CCOCCOCCNC(=O)c1ccc(-n2[se]c3ccccc3c2=O)cc1)C(=O)O
IC50 [1]: > 10 µM | inhibition at 10 µM [2]: 25% | EC50 [3]: > 10 µM | inhibition [4]: 0%

O=C(O)c1cccc(-n2sc3ccccc3c2=O)c1
IC50 [1]: > 10 µM | inhibition at 10 µM [2]: 15.8% | EC50 [3]: > 10 µM | inhibition [4]: 0%

CC(C)C[C@@H](NC(=O)[C@@H](CCCCN)NC(=O)[C@@H](C)NC(=O)CNC(=O)CNC(=O)Cn1[se]c2ccccc2c1=O)C(=O)O
IC50 [1]: > 10 µM | inhibition at 10 µM [2]: 34.4% | EC50 [3]: > 10 µM | inhibition [4]: 1.7%

CC(C)C[C@@H](NC(=O)[C@@H](CCCCN)NC(=O)[C@@H](C)NC(=O)CNC(=O)CNC(=O)Cn1sc2ccccc2c1=O)C(=O)O
IC50 [1]: > 10 µM | inhibition at 10 µM [2]: 28% | EC50 [3]: > 10 µM | inhibition [4]: 3.7%

COC(=O)c1ccc(-n2[se]c3ccccc3c2=O)cc1
IC50 [1]: 3.16 µM | inhibition at 10 µM [2]: 38.6% | EC50 [3]: 13 µM | inhibition [4]: 79%

CC(C)C[C@H](NC(=O)[C@H](CCCCN)NC(=O)[C@H](C)NC(=O)CCOCCOCCNC(=O)c1ccc(-n2sc3ccccc3c2=O)cc1)C(=O)O
IC50 [1]: > 10 µM | inhibition at 10 µM [2]: 35.4% | EC50 [3]: > 10 µM | inhibition [4]: 0%

COC(=O)c1cccc(-n2[se]c3ccccc3c2=O)c1
IC50 [1]: > 10 µM | inhibition at 10 µM [2]: 18% | EC50 [3]: > 10 µM | inhibition [4]: 0%

CC(C)C[C@@H](NC(=O)[C@@H](CCCCN)NC(=O)[C@@H](C)NC(=O)CNC(=O)CNC(=O)c1ccc(-n2sc3ccccc3c2=O)cc1)C(=O)O
IC50 [1]: > 10 µM | inhibition at 10 µM [2]: 26.4% | EC50 [3]: > 10 µM | inhibition [4]: 10.4%

CC(C)C[C@@H](NC(=O)[C@@H](CCCCN)NC(=O)[C@@H](C)NC(=O)CNC(=O)CNC(=O)c1cccc(-n2sc3ccccc3c2=O)c1)C(=O)O
IC50 [1]: > 10 µM | inhibition at 10 µM [2]: 0% | EC50 [3]: > 10 µM | inhibition [4]: 0%

COC(=O)c1ccc(-n2sc3ccccc3c2=O)cc1
IC50 [1]: > 10 µM | inhibition at 10 µM [2]: 66.5% | EC50 [3]: 3.8 µM | inhibition [4]: 22.8%

O=C(O)c1ccc(-n2[se]c3ccccc3c2=O)cc1
IC50 [1]: > 10 µM | inhibition at 10 µM [2]: 12% | EC50 [3]: > 10 µM | inhibition [4]: 17.2%

O=c1c2ccccc2sn1-c1ccccc1
IC50 [6]: 2 µM | EC50 [7]: 0.03 µM

COC(=O)c1cccc2c(=O)n(-c3ccccc3)sc12
IC50 [1]: > 10 µM | inhibition at 10 µM [2]: 52.5% | EC50 [3]: 10 µM | inhibition [4]: 18%

O=C(O)c1cccc(-n2[se]c3ccccc3c2=O)c1
IC50 [1]: > 10 µM | inhibition at 10 µM [2]: 0% | EC50 [3]: > 10 µM | inhibition [4]: 18.5%

CC(C)C[C@@H](NC(=O)[C@@H](CCCCN)NC(=O)[C@@H](C)NC(=O)CNC(=O)CNC(=O)c1ccc(-n2[se]c3ccccc3c2=O)cc1)C(=O)O
IC50 [1]: > 10 µM | inhibition at 10 µM [2]: 44.1% | EC50 [3]: > 10 µM | inhibition [4]: 0%

COC(=O)Cn1sc2ccccc2c1=O
IC50 [1]: > 10 µM | inhibition at 10 µM [2]: 98.3% | EC50 [3]: 0.28 µM | inhibition [4]: 12.8%
